According to ChEMBL document CHEMBL1134856, “SAR of 2,6-diamino-3,5-difluoropyridinyl substituted heterocycles as novel p38MAP kinase inhibitors” (Bioorg Med Chem Lett, 2002):

Legend:
[1] = target: T1, Prostaglandin G/H synthase 1 (Ovis aries, UniProt P05979); assay: […] inhibition of ram seminal vesicle Prostaglandin G/H synthase 1 activity by determining PGE-2 by RIA
T1 sequence (P05979 whole entry): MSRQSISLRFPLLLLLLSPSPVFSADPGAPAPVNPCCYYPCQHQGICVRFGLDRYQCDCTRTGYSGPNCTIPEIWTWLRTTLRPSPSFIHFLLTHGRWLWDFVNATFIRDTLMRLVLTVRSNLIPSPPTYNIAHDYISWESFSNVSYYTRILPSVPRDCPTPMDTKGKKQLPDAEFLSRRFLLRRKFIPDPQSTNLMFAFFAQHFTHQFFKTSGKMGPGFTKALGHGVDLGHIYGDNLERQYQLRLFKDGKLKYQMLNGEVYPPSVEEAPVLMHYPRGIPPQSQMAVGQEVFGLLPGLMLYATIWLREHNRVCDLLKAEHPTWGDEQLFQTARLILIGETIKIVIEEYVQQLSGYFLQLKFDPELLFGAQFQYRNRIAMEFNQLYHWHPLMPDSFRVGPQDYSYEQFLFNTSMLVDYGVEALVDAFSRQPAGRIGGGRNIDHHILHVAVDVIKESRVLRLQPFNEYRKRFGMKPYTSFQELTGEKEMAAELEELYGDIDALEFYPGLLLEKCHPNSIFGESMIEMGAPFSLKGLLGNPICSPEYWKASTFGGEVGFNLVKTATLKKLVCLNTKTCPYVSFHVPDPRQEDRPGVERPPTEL

[2] = target: Mitogen-activated protein kinase 14 (Mus musculus, UniProt P47811); assay: […] inhibition of murine Mitogen-activated protein kinase p38 alpha activity, GST-ATF-2 as substrate in the presence of 120 uM ATP
Procedure, shortened: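 Phosphorylated His-tagged p38α MAP kinase of murine origin was used at 10 ng/well. Immobilised GST-ATF-2 served as substrate, with 120 μM cold ATP.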

PBMC = assay: Inhibition of LPS-stimulated TNF-alpha release from human peripheral blood mononuclear cells; assay type: functional, cell-based
Procedure, shortened: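 Human peripheral blood mononuclear cells from healthy volunteers were incubated with inhibitor and stimulated with LPS/IFN-γ for 3 h. TNF-α in the supernatants was determined by ELISA.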

Mus musculus = assay: Inhibition of LPS induced TNF-alpha release in mice at 10 mg/kg peroral dose; assay type: functional; conditions: route oral
Procedure, shortened: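 Female OF1 mice, 8 weeks old, received compound by oral gavage in DMSO/corn oil. One hour after dosing, LPS (20 mg/kg) was given iv. Blood was collected 1 h later, and plasma TNF-α was measured by mouse-specific ELISA.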

[3] = Tested for the Cmax in rat at 10 mg/kg per orally; assay type: ADME, organism-based; design: dose 10 mg/kg, route oral; conditions: in vivo, po
[4] = Tested for the half life in rat; assay type: ADME, organism-based; conditions: in vivo
Rattus norvegicus [5] = assay: Dose-dependent protective activity at 10 mg/kg (po, b.i.d.) on cartilage damage in hind paws of CIA-rats; assay type: functional
Rattus norvegicus [6] = assay: Dose-dependent protective activity at 30 mg/kg (po, b.i.d.) on cartilage damage in hind paws of CIA-rats; assay type: functional
Rattus norvegicus [7] = assay: Tested for inhibition of swelling in adjuvant induced arthritis rat at 25 mg/kg perorally b.i.d.; assay type: functional; conditions: route oral
Procedure, shortened: (§1)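 Adjuvant-induced arthritis: female Wistar rats were immunised with Mycobacterium tuberculosis on day 0. They were dosed orally at 2 × 25 mg/kg per day from day 14 to day 20. Joint swelling was measured on day 20.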

Rattus norvegicus [8] = assay: Dose-dependent protective activity at 3 mg/kg (po, b.i.d.) on cartilage damage in hind paws of CIA-rats; assay type: functional
Rattus norvegicus [9] = assay: Dose-dependent protective activity at 10 mg/kg (po, b.i.d.) on bone apposition in hind paws of CIA-rats; assay type: functional
Rattus norvegicus [10] = assay: Dose-dependent protective activity at 10 mg/kg (po, b.i.d.) in loss of proteoglycans in hind paws of CIA-rats; assay type: functional
Homo sapiens = species: Homo sapiens; assay: Inhibition of LPS-stimulated TNF-alpha release from human whole blood; assay type: functional
Rattus norvegicus [11] = species: Rattus norvegicus; assay: Tested for inhibition of paw swelling in collagen induced arthritis in rat, perorally b.i.d.; assay type: functional; conditions: oral
Procedure, shortened: (§2)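 Female WAGxBUF/F1 rats were immunised intradermally with bovine nasal septum type II collagen in Freund's incomplete adjuvant; swelling began about 10 days later. Oral dosing, once or twice daily, started on day 13 and continued for 10 days. Read-out was paw swelling, with ED50 values reported.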

Rattus norvegicus [12] = assay: Dose-dependent protective activity at 3 mg/kg (po, b.i.d.) in loss of proteoglycans in hind paws of CIA-rats; assay type: functional
Rattus norvegicus [13] = assay: Dose-dependent protective activity at 30 mg/kg (po, b.i.d.) in loss of proteoglycans in hind paws of CIA-rats; assay type: functional
Rattus norvegicus [14] = species: Rattus norvegicus; assay: Tested for inhibition of paw swelling in collagen induced arthritis in rat, perorally q.d.; assay type: functional; conditions: po; procedure, shortened: as §2
Rattus norvegicus [15] = assay: Dose-dependent protective activity at 10 mg/kg (po, b.i.d.) on infiltration of cells in hind paws of CIA-rats; assay type: functional
[16] = Tested for the bioavailability in rat; assay type: ADME, organism-based; conditions: in vivo
Rattus norvegicus [17] = species: Rattus norvegicus; assay: Inhibition of LPS induced TNF-alpha release in rats; assay type: functional
Rattus norvegicus [18] = assay: Dose-dependent protective activity at 3 mg/kg (po, b.i.d.) on bone apposition in hind paws of CIA-rats; assay type: functional
Rattus norvegicus [19] = assay: Dose-dependent protective activity at 30 mg/kg (po, b.i.d.) on infiltration of cells in hind paws of CIA-rats; assay type: functional
Rattus norvegicus [20] = assay: Dose-dependent protective activity at 3 mg/kg (po, b.i.d.) on infiltration of cells in hind paws of CIA-rats; assay type: functional
Rattus norvegicus [21] = assay: Dose-dependent protective activity at 30 mg/kg (po, b.i.d.) on bone apposition in hind paws of CIA-rats; assay type: functional
Rattus norvegicus [22] = assay: Tested for inhibition of swelling in adjuvant induced arthritis rat at 25 mg/kg per orally; Toxic; assay type: functional; conditions: po; procedure, shortened: as §1
Rattus norvegicus [23] = assay: Tested for inhibition of swelling in adjuvant induced arthritis rat at 25 mg/kg per orally; assay type: functional; conditions: route oral; procedure, shortened: as §1

Chain of Mitogen-activated protein kinase 14 (P47811 whole entry): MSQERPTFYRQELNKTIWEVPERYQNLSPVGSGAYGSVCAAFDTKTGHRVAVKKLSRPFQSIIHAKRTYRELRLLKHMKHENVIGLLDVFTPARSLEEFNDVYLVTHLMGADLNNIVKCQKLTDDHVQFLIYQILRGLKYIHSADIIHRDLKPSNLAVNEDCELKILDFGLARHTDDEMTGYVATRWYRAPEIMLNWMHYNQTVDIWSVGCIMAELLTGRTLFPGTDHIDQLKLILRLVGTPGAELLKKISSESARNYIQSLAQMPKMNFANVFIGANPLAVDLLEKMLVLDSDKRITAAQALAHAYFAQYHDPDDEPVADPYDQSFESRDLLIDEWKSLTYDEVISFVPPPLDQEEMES

SMILES | IC50 [1] [nM] | IC50 [2] [nM] | IC50 (PBMC) [nM] | inhibition in vivo at 10 mg/kg (Mus musculus) [%] | further results
Nc1nc(N)c(F)c(-c2cc(-c3ccncc3)c(-c3ccc(F)cc3)[nH]2)c1F | 6300 | 4 | 18 | – | –
Fc1ccc(-c2[nH]nnc2-c2ccncc2)cc1 | – | 1300 | – | – | –
Fc1ccc(-c2ncsc2-c2ccncc2)cc1 | – | 800 | – | – | –
Fc1ccc(-c2nc[nH]c2-c2ccncc2)cc1 | – | 1000 | – | – | –
Nc1nc(N)c(F)c(-n2nc(-c3ccncc3)c(-c3ccc(F)cc3)n2)c1F | 45000 | 210 | – | – | –
Fc1ccc(-c2nc(-c3c(F)c(F)nc(F)c3F)oc2-c2ccncc2)cc1 | – | 100000 | – | – | –
Fc1ccc(-c2[nH]ccc2-c2ccncc2)cc1 | – | 800 | – | – | –
Nc1nc(N)c(F)c(-c2nc(-c3ccc(F)cc3)c(-c3ccncc3)s2)c1F | 100000 | 140 | 31 | – | –
Fc1ccc(-c2[nH]c(-c3c(F)c(F)nc(F)c3F)nc2-c2ccncc2)cc1 | > 100000 | 90 | 74 | 3 | –
Nc1nc(N)c(F)c(-c2nc(-c3ccc(F)cc3)c(-c3ccncc3)[nH]2)c1F | > 100000 | 16 | 44 | 83 | Cmax [3]: 3.12 µM; half-life [4]: 1 h; Protective activity (Rattus norvegicus [5]): -44%; Protective activity (Rattus norvegicus [6]): -58%; ED50 (Rattus norvegicus [7]): 10 mg/kg; Protective activity (Rattus norvegicus [8]): -15%; Protective activity (Rattus norvegicus [9]): -44%; Protective activity (Rattus norvegicus [10]): -38%; IC50 (Homo sapiens): 250 nM; ED50 (Rattus norvegicus [11]): 5 mg/kg; Protective activity (Rattus norvegicus [12]): -17%; Protective activity (Rattus norvegicus [13]): -42%; ED50 (Rattus norvegicus [14]): 43 mg/kg; Protective activity (Rattus norvegicus [15]): -37%; bioavailability [16]: 49%; ED50 (Rattus norvegicus [17]): 4 mg/kg; Protective activity (Rattus norvegicus [18]): -4%; Protective activity (Rattus norvegicus [19]): -45%; Protective activity (Rattus norvegicus [20]): -11%; Protective activity (Rattus norvegicus [21]): -64%
Nc1nc(N)c(F)c(-c2nc(-c3cccc(C(F)(F)F)c3)c(-c3ccncc3)[nH]2)c1F | 100000 | 470 | 54 | 21 | –
Nc1nc(N)c(F)c(-c2nc(-c3ccncc3)c(-c3cc4ccccc4o3)[nH]2)c1F | 100000 | 5 | 27 | 1.8 | –
Fc1ccc(-c2nn(-c3c(F)c(F)nc(F)c3F)nc2-c2ccncc2)cc1 | 10000 | 10000 | – | – | –
Nc1nc(F)c(F)c(-c2nc(-c3ccncc3)c(-c3ccc(F)cc3)[nH]2)c1F | 100000 | 4 | 44 | 64 | inhibition in vivo at 25 mg/kg (Rattus norvegicus [22]): 71%
Nc1nc(F)c(F)c(-c2nc(-c3ccc(F)cc3)c(-c3ccncc3)o2)c1F | 100000 | 2100 | 1930 | – | –
Nc1nc(N)c(F)c(-c2nc(-c3ccncc3)c(-c3ccco3)[nH]2)c1F | 100000 | 670 | 294 | 28 | –
Nc1nc(N)c(F)c(-c2nc(-c3ccc(F)cc3)c(-c3ccncc3)o2)c1F | 100000 | 400 | 373 | 81 | inhibition in vivo at 25 mg/kg (Rattus norvegicus [23]): 19%
